Measurements from different studies.
Each line is one published result; the experiments were not run side by side.
CDK9 with cyclin T1: Cyclin-dependent kinase 9, with cyclin T1 (CDK9, Homo sapiens, UniProt P50750)
CDK9: Cyclin-dependent kinase 9 (CDK9, Homo sapiens, UniProt P50750)
CDK9 with cyclin K: Cyclin-dependent kinase 9, with cyclin K (CDK9, Homo sapiens, UniProt P50750)

The inhibition of `Cc1ccc(-n2nc(C(C)(C)C)cc2NC(=O)Nc2ccc(OCCN3CCOCC3)c3ccccc23)cc1` is reported as -17% (CDK9 with cyclin T1; enzyme activity, inhibitor; 10 µM).
The inhibition of `COc1cc(-c2cc(-c3ccc(N4CCNCC4)cc3)cnc2C)cc(OC)c1OC` is reported as 3% (CDK9 with cyclin T1; enzyme activity, inhibitor; 1 µM).
For `CNC(=O)c1cc(Oc2ccc(NC(=O)Nc3ccc(Cl)c(C(F)(F)F)c3)cc2)ccn1`, the inhibition was -4% (CDK9 with cyclin T1; enzyme activity, inhibitor; 0.3 µM).
The remaining binding of `Cc1cc(NC(=O)c2cccc(S(F)(F)(F)(F)F)c2)cc(-n2ccn3nc(-c4cccnc4)cc23)c1` is reported as 100% (CDK9; cell-free assay, competition with immobilised ligand; 1 µM).
`CCN(CC)CCNC(=O)c1c(C)[nH]c(/C=C2\C(=O)Nc3ccc(F)cc32)c1C` has an inhibition of -7% (CDK9 with cyclin T1; enzyme activity, inhibitor; 0.3 µM).
`CN(C)C1CCN(CC#Cc2nn(C3CCCC3)c3nc(NCc4ccccc4)ncc23)C1` (stereo not shown) gave an inhibition of 1% (CDK9 with cyclin T1; enzyme activity, inhibitor, FRET; 1 µM).
`Cc1cc(NC(=O)c2cccc3cc(-c4cccc5[nH]nc(N)c45)ccc23)ccc1F` gave an activity vs control of 106% (CDK9 with cyclin T1; enzyme activity, inhibitor; 0.1 µM).
`Nc1nc(Nc2ccc(S(N)(=O)=O)cc2)sc1C(=O)c1ccccc1[N+](=O)[O-]` has an inhibition of 90 to 93% (CDK9; enzyme activity, inhibitor; 0.1 µM).
With `CC(C)(C)c1nc(-c2cccc(NS(=O)(=O)c3c(F)cccc3F)c2F)c(-c2ccnc(N)n2)s1` the remaining activity was 98% (CDK9 with cyclin K; enzyme activity, inhibitor, radiometric; 1 µM).
With `O=C1Nc2ccc(Cl)cc2C1=Cc1cc(Cl)c(O)c(Cl)c1` the remaining signal was 79.4% (CDK9 with cyclin K; cell-free assay; 0.5 µM).
For `Cc1cnc(NC2CCOCC2)nc1-n1cnc(C(=O)NC(CN)c2cc(F)cc(Cl)c2)c1` (stereo not shown), the remaining activity was 46% (CDK9 with cyclin T1; enzyme activity, inhibitor, radiometric; 1 µM).
With `C#Cc1cccc(Nc2ncnc3cc(OCCOC)c(OCCOC)cc23)c1` the remaining signal was 87.3% (CDK9 with cyclin T1; cell-free assay; 0.5 µM).
The remaining activity of `CCN(CC)c1ccc(C2=NNC(=O)CC2C)cc1[N+](=O)[O-]` (stereo not shown) is reported as 105% (CDK9 with cyclin T1; enzyme activity, inhibitor; 10 µM).
`CC(C)(C)c1nc2c(s1)c1nc(N)ncc1c1ccc(NS(=O)(=O)c3c(F)cccc3F)c(F)c12` gave a remaining activity of 102% (CDK9 with cyclin T1; enzyme activity, inhibitor, radiometric; 1 µM).
`CS(=O)(=O)Nc1cccc(-c2csc(NC(=O)CSc3nc4nccnc4c(=O)n3CCc3ccccc3)n2)c1` gave an inhibition of -1% (CDK9 with cyclin K; enzyme activity, inhibitor; 10 µM).
The remaining binding of `O=C1CCc2cc(Nc3cc(OC4CCOCC4)c([N+](=O)[O-])cc3Cl)ccc2N1` is reported as 97% (CDK9; cell-free assay, competition with immobilised ligand; 1 µM).
With `Cc1ccc(C(=O)NCc2ccsc2)cc1C#Cc1cn(C(C)C)c2ncnc(N)c12` the activity vs control was 93% (CDK9 with cyclin T1; enzyme activity, inhibitor; 1 µM).
With `CCOC(=O)c1cc2cc(-c3cc(C(=O)NCc4ccc(C(=O)O)cc4)nn3C)ccc2[nH]1` the remaining binding was 97% (CDK9; cell-free assay, competition with immobilised ligand; 0.1 µM).
`O=C1NC(=O)c2cc(Nc3ccc(F)cc3)c(Nc3ccc(F)cc3)cc21` gave a remaining signal of 90.8% (CDK9 with cyclin K; cell-free assay; 0.5 µM).
The remaining signal of `Cc1ccc(NC(=O)c2ccc(C)c(C(F)(F)F)c2)cc1C#Cc1nn(C2CCC(O)CC2)c2ncnc(N)c12` (stereo not shown) is reported as 113% (CDK9 with cyclin T1; cell-free assay; 10 µM).
`CCCOc1ccc(OC)c(F)c1C(=O)c1ccc(C(=O)N[C@@H]2CNC[C@H]2NC(=O)c2ccc3[nH]ncc3c2)cc1` has a remaining activity of 101% (CDK9 with cyclin T1; enzyme activity, inhibitor; 10 µM).
The remaining binding of `CNC(=O)c1ccc(Nc2ncc(C(F)(F)F)c(NCc3nccnc3N(C)S(C)(=O)=O)n2)cc1` is reported as 86% (CDK9; cell-free assay, competition with immobilised ligand; 0.1 µM).
`N#CCCc1ccc2c(c1)-c1[nH]c3ccc([N+](=O)[O-])cc3c1CC(=O)N2` has a remaining signal of 28.6% (CDK9 with cyclin T1; cell-free assay; 0.5 µM).
`C[C@H](c1cccc(C#N)c1)n1cc(Cl)cc(C(N)=O)c1=N` gave a remaining binding of 84% (CDK9; cell-free assay, competition with immobilised ligand; 1 µM).
`Cc1ccc(Nc2nccc(N(C)c3ccc4c(C)n(C)nc4c3)n2)cc1S(N)(=O)=O` gave a remaining activity of 92.7% (CDK9 with cyclin K; enzyme activity, inhibitor; 0.5 µM).
For `CS(=O)(=O)NCC[C@H](NC(=O)c1cncc2c1cnn2-c1ccc(F)cc1)c1ccnc(S(C)(=O)=O)c1`, the remaining binding was 100% (CDK9; cell-free assay, competition with immobilised ligand; 1 µM).
With `C=CC(=O)Nc1cc(Nc2nccc(Nc3cc(Cl)c(F)cc3C(C)(C)O)n2)c(OC)cc1N1CC[C@@H](N(C)C)C1` the inhibition was 10% (CDK9 with cyclin T1; enzyme activity, inhibitor; 1 µM).
`c1ccc(N2CCN(Cc3nc4ccccc4[nH]3)CC2)nc1` gave a remaining binding of 100% (CDK9; binding, competition with immobilised ligand; 1 µM).
`c1ccc(CNc2nc(N3CCOc4ccccc43)nc3c2CCCC3)cc1` has an inhibition of -15.3% (CDK9; target engagement in cells, inhibitor, chemoproteomics; 20 mM).
For `CCCCN(CCCC)C(=O)CN1C[C@@H](c2cc(OC)c3c(c2)OCO3)[C@H](C(=O)O)[C@H]1CC(C)(C)CCC`, the remaining binding was 100% (CDK9; cell-free assay, competition with immobilised ligand; 1 µM).
With `Cc1ccc(NC(=O)c2ccc(CN3CCN(C)CC3)cc2)cc1Nc1nc(-c2cccnc2)cs1` the remaining signal was 109% (CDK9 with cyclin K; cell-free assay; 0.5 µM).
